pIC50: −log10 of the molar value.
Tests used:
[1] = test system: Mus musculus; assay: Ability to inhibit the incorporation of [5-3H]-mevalonolactone into cholesterol by in vivo mouse assay by peroral administration at a dose of 24 mg/kg; format: functional; details: route oral
How it was run: (§1)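 Female Swiss Webster mice (~25 g), six per group, dosed po by gavage with inhibitor suspended in 5% emulphor. 30 min later, 0.5 μCi/mouse [5-3H]mevalonolactone in saline given sc. Livers removed 30 min after that and saponified in KOH/EtOH overnight at 55 °C, then petroleum-ether extracted. Nonsaponifiable dpm counted. Compounds first tested at a single dose (typically 12 or 24 mg/kg).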

[2] = biological target: T1, Squalene synthase (Rattus norvegicus, UniProt Q02769); assay: Tested for inhibition against squalene synthase enzyme in rat liver
T1 sequence (Q02769 whole entry): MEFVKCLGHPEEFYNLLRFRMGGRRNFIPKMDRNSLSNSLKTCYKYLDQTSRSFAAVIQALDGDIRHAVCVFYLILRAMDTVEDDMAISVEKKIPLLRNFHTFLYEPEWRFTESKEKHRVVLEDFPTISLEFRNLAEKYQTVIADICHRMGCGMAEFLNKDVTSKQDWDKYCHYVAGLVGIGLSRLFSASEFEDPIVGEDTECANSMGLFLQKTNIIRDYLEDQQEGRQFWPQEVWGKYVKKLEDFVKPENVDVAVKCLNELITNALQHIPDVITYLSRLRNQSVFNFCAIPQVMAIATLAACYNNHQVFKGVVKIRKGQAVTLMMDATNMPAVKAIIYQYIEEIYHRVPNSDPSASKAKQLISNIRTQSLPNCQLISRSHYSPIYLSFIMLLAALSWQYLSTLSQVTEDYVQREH

[3] = biological target: T2, Squalene synthase (Rattus norvegicus) (UniProt Q02769); assay: Concentration required to inhibit rat liver squalene synthase enzyme relative to control (L-694,599)
T2 sequence (whole entry): T1 sequence (Q02769 whole entry)
How it was run: (§2)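 Enzyme from rat liver. […] Inhibitors added in DMSO (0.3% final) as 3-fold serial dilutions, usually up to 30 ng/mL (about 40 nM). IC50 read from % inhibition vs log concentration.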

[4] = biological target: T2, Squalene synthase (Rattus norvegicus); assay: concentration required to inhibit rat liver squalene synthase enzyme relative to control (L-694,599); how it was run: as §2
[5] = test system: HepG2; assay: Concentration required to inhibit cholesterol synthesis in Hep G2 cells; format: functional, cell-based; details: Homo sapiens
How it was run: (§3)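 Hep G2 cells held 2 days in lipoprotein-depleted FBS to stimulate sterol synthesis, then given inhibitor in serum-free medium for 2 h. 15 μCi [5-3H]mevalonate (0.2 mCi/mmol) added for 1 h. Cells washed and saponified, and radioactivity counted by scintillation.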

[6] = test system: HepG2; assay: Concentration required to inhibit cholesterol synthesis in Hep G2 cells relative to control (IC50 of L-694,599); format: functional, Homo sapiens; how it was run: as §3
[7] = biological target: T3, Squalene synthase (Mus musculus) (UniProt P53798); assay: Tested for the effective dose required for the incorporation of [5-3H]-mevalonolactone into cholesterol by in vivo mouse assay by peroral administration; format: functional, organism-based; how it was run: as §1
T3 sequence (whole entry): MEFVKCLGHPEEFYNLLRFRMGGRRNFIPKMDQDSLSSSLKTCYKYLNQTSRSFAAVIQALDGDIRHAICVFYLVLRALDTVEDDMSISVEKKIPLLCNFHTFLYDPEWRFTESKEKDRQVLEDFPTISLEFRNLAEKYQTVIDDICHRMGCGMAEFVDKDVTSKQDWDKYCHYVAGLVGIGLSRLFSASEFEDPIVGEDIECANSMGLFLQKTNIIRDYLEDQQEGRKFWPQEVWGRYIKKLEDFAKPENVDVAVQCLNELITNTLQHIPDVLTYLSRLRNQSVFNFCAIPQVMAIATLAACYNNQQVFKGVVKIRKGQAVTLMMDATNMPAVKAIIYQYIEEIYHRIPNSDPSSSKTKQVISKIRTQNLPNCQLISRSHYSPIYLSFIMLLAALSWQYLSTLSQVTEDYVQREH

pIC50 [2]	Relative activity [3]	Relative activity [4]	pIC50 [5]	ED50 [7] [mg/kg]	SMILES	inhibition in vivo at 24 mg/kg [1] [%]	Relative activity [6]
9.59	0.77				C=C(CCC12OC(C(=O)O)C(O)(C(=O)O)C(C(=O)O)(O1)[C@H](OC(=O)OCCC[C@@H](C)C[C@@H](C)CC)[C@H]2O)[C@@H](OC(C)=O)[C@H](C)Cc1ccccc1 (some centres undefined)	-4	
7.77		0.02			C=C(CCC12OC(C(=O)O)C(OCCCCCCCCCCCC)(C(=O)O)C(C(=O)O)(O1)[C@H](OCCCCCCCCCCCC)[C@H]2O)[C@@H](OC(C)=O)[C@H](C)Cc1ccccc1 (some centres undefined)		
9.42	0.45		5.10		C=C(CCC12OC(C(=O)O)C(O)(C(=O)O)C(C(=O)O)(O1)[C@H](OC(=O)CCCCCCCCCCc1ccccc1)[C@H]2O)[C@@H](OC(C)=O)[C@H](C)Cc1ccccc1 (some centres undefined)	11	1.37
9.38		0.69			C=C(CCC12OC(C(=O)O)C(O)(C(=O)O)C(C(=O)O)(O1)[C@H](OC(=O)/C=C/[C@@H](C)C[C@@H](C)CC)[C@H]2O)[C@@H](OC(=O)CC)[C@H](C)Cc1ccccc1 (some centres undefined)	-4	
9.70	1.1		6.05		C=C(CCC12OC(C(=O)O)C(O)(C(=O)O)C(C(=O)O)(O1)[C@H](OC(=O)CCCCCCCCCCCCC)[C@H]2O)[C@@H](OC(C)=O)[C@H](C)Cc1ccccc1 (some centres undefined)		6.11
8.09		0.02			C=C(CCC12OC(C(=O)O)C(OCCCCCCCCOc3ccccc3)(C(=O)O)C(C(=O)O)(O1)[C@H](OCCCCCCCCOc1ccccc1)[C@H]2O)[C@@H](OC(C)=O)[C@H](C)Cc1ccccc1 (some centres undefined)		
9.09		0.16			C=C(CCC12OC(C(=O)O)C(OCCCCCCCCOc3ccccc3)(C(=O)O)C(C(=O)O)(O1)[C@H](O)[C@H]2O)[C@@H](OC(C)=O)[C@H](C)Cc1ccccc1 (some centres undefined)		
9.72	0.74		5.12		C=C(CCC12OC(C(=O)O)C(O)(C(=O)O)C(C(=O)O)(O1)[C@H](OC(=O)CC[C@@H](C)C[C@@H](C)CC)[C@H]2O)[C@@H](OC(C)=O)[C@H](C)Cc1ccccc1 (some centres undefined)		0.8
				> 24	C=C(CCC12OC(C(=O)O)C(O)(C(=O)O)C(C(=O)O)(O1)[C@H](O)[C@H]2O)[C@@H](OC(C)=O)[C@H](C)Cc1ccccc1 (some centres undefined)	34	
6.44	0.0008				CCCC(=O)O[C@@H]1[C@@H](O)C2(CCCCCCc3ccccc3)OC(C(=O)O)C(O)(C(=O)O)C1(C(=O)O)O2 (some centres undefined)	-6	
				> 24	C=C(CCC12OC(C(=O)O)C(O)(C(=O)O)C(C(=O)O)(O1)[C@H](OC(=O)CCCC)[C@H]2O)[C@@H](OC(C)=O)[C@H](C)Cc1ccccc1 (some centres undefined)	40	
8.47		0.06		14	C=C(CCC12OC(C(=O)O)C(O)(C(=O)O)C(C(=O)O)(O1)[C@H](OC(=O)SC(C)C)[C@H]2O)[C@@H](OC(C)=O)[C@H](C)Cc1ccccc1 (some centres undefined)		
9.62		1.67			C=C(CCC12OC(C(=O)O)C(O)(C(=O)O)C(C(=O)O)(O1)[C@H](OC(=O)/C=C/[C@@H](C)C[C@@H](C)CC)[C@H]2O)C[C@H](C)Cc1ccccc1 (some centres undefined)		
9.55	0.5				C=C(CCC12OC(C(=O)O)C(O)(C(=O)O)C(C(=O)O)(O1)[C@H](OC(=O)NCCCCCCCCCCCCCC)[C@H]2O)[C@@H](OC(C)=O)[C@H](C)Cc1ccccc1 (some centres undefined)	12	
8.80	0.14			40	C=C(CCC12OC(C(=O)O)C(O)(C(=O)O)C(C(=O)O)(O1)[C@H](OC(=O)NCc1ccccc1)[C@H]2O)[C@@H](OC(C)=O)[C@H](C)Cc1ccccc1 (some centres undefined)		
9.28	0.27		5.60		C=C(CCC12OC(C(=O)O)C(O)(C(=O)O)C(C(=O)O)(O1)[C@H](OC(=O)CCCCCCCCCCCCCCC)[C@H]2O)[C@@H](OC(C)=O)[C@H](C)Cc1ccccc1 (some centres undefined)		2.2

pIC50 [2]	Relative activity [3]	Relative activity [4]	pIC50 [5]	ED50 [7] [mg/kg]	SMILES	inhibition in vivo at 24 mg/kg [1] [%]	Relative activity [6]
7.68	0.02			8	C=C(CCC12OC(C(=O)O)C(O)(C(=O)O)C(C(=O)O)(O1)[C@H](OC(=O)C(C)C)[C@H]2O)[C@@H](OC(C)=O)[C@H](C)Cc1ccccc1 (some centres undefined)		
8.46	0.06			9	C=C(CCC12OC(C(=O)O)C(O)(C(=O)O)C(C(=O)O)(O1)[C@H](OC(=O)OC)[C@H]2O)[C@@H](OC(C)=O)[C@H](C)Cc1ccccc1 (some centres undefined)		
8.10	0.05			6	C=C(CCC12OC(C(=O)O)C(O)(C(=O)O)C(C(=O)O)(O1)[C@H](OC(=O)NC(C)C)[C@H]2O)[C@@H](OC(C)=O)[C@H](C)Cc1ccccc1 (some centres undefined)		
9.12		0.17			C=C(CCC12OC(C(=O)O)C(OCCCCCCCCCCCCCC)(C(=O)O)C(C(=O)O)(O1)[C@H](O)[C@H]2O)[C@@H](OC(C)=O)[C@H](C)Cc1ccccc1 (some centres undefined)		
8.49	0.09			11	C=C(CCC12OC(C(=O)O)C(O)(C(=O)O)C(C(=O)O)(O1)[C@H](OC(=O)NC1CC1)[C@H]2O)[C@@H](OC(C)=O)[C@H](C)Cc1ccccc1 (some centres undefined)		
9.10	0.46			> 24	C=C(CCC12OC(C(=O)O)C(O)(C(=O)O)C(C(=O)O)(O1)[C@H](OC(=O)NCC13CC4CC(CC(C4)C1)C3)[C@H]2O)[C@@H](OC(C)=O)[C@H](C)Cc1ccccc1 (some centres undefined)	-5	
8.06	0.03				C=C(CCC12OC(C(=O)O)C(O)(C(=O)O)C(C(=O)O)(O1)[C@H](OC(=O)CCC)[C@H]2O)[C@@H](OC(=O)CC)[C@H](C)Cc1ccccc1 (some centres undefined)	67	
8.37	0.13			11	C=C(CCC12OC(C(=O)O)C(O)(C(=O)O)C(C(=O)O)(O1)[C@H](OC(=O)CC(C)C)[C@H]2O)[C@@H](OC(C)=O)[C@H](C)Cc1ccccc1 (some centres undefined)		
8.96		0.11			C=C(CCC12OC(C(=O)O)C(OCCCCCCCCCCCOc3ccccc3)(C(=O)O)C(C(=O)O)(O1)[C@H](O)[C@H]2O)[C@@H](OC(C)=O)[C@H](C)Cc1ccccc1 (some centres undefined)		
8.74	0.144				CC[C@H](C)C[C@H](C)CCC(=O)O[C@@H]1[C@@H](O)C2(CCCCCCc3ccccc3)OC(C(=O)O)C(O)(C(=O)O)C1(C(=O)O)O2 (some centres undefined)	-2	
8.64	0.09			9	C=C(CCC12OC(C(=O)O)C(O)(C(=O)O)C(C(=O)O)(O1)[C@H](OCCC(C)C)[C@H]2O)[C@@H](OC(C)=O)[C@H](C)Cc1ccccc1 (some centres undefined)		
9.10	0.25				C=C(CCC12OC(C(=O)O)C(O)(C(=O)O)C(C(=O)O)(O1)[C@H](OC(=O)NCCC[C@@H](C)C[C@@H](C)CC)[C@H]2O)[C@@H](OC(C)=O)[C@H](C)Cc1ccccc1 (some centres undefined)	-2	
9.70	1				C=C(CCC12OC(C(=O)O)C(O)(C(=O)O)C(C(=O)O)(O1)[C@H](OCCC[C@@H](C)C[C@@H](C)CC)[C@H]2O)[C@@H](OC(C)=O)[C@H](C)Cc1ccccc1 (some centres undefined)	38	
8.01	0.027				C=C(CCC12OC(C(=O)O)C(O)(C(=O)O)C(C(=O)O)(O1)[C@H](OC(=O)CCC)[C@H]2O)[C@@H](OC(=O)CCC)[C@H](C)Cc1ccccc1 (some centres undefined)	1	
8.70	0.08			12	C=C(CCC12OC(C(=O)O)C(O)(C(=O)O)C(C(=O)O)(O1)[C@H](OCCCC)[C@H]2O)[C@@H](OC(C)=O)[C@H](C)Cc1ccccc1 (some centres undefined)		
9.85	1				CC(/C=C/CCC(=O)O[C@@H]1[C@@H](O)C2(CCCCC(C)Cc3ccccc3)OC(C(=O)O)C(O)(C(=O)O)C1(C(=O)O)O2)CCCc1ccccc1 (some centres undefined)	8	
